# Experimental data from ChEMBL document CHEMBL1142652, “5-(2-aminoethyl)dibenzo[c,h][1,6]naphthyridin-6-ones: variation of n-alkyl substituents modulates sensitivity to efflux transporters associated with multidrug resistance” (J Med Chem, 2005).
# Key:
# KB 3-1 [1] = test: Inhibitory concentration against KB3-1 cell line was determined; type: functional, cell-based; conditions: Homo sapiens
# How it was run: (§1)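 MTT microtiter tetrazolium assay. Cells exposed continuously for 4 days to varying drug concentrations, MTT read at the end of day 4. An untreated control ran in each assay. IC50 taken; each assay done at least twice in six replicate wells. Sources: RPMI 8402 human lymphoblasts and CPT-resistant CPT-K5; P388 mouse leukemia and CPT-resistant TOP1-deficient P388/CPT45; KB3-1 with KBV-1 (MDR1) and KBH5.0 (BCRP, selected stepwise against Hoechst 33342).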
# RPMI 8402 [2] = test: Inhibitory concentration against lymphoblast RPMI 8402 cell line was determined; type: functional, cell-based; conditions: Homo sapiens; how it was run: as §1
# P388 = test: Inhibitory concentration against P388 cell line in mouse leukemia was determine; type: functional, cell-based; how it was run: as §1
# RPMI 8402 [3] = test: Cytotoxicity against camptothecin-resistant RPMI 8402; type: functional, cell-based; conditions: Homo sapiens; how it was run: as §1
# KB 3-1 [4] = test: Inhibitory concentration against KBH5.0 cells overexpress BCRP; type: functional, cell-based; conditions: Homo sapiens, KBH5.0 cell; how it was run: as §1
# [5] = Inhibitory concentration against KB/V-1 cells overexpress MDR1; type: functional, cell-based; conditions: Homo sapiens; how it was run: as §1
# [6] = Inhibitory concentration against camptothecin-resistant variant of P388 cell line was determined; type: functional, cell-based, Mus musculus; how it was run: as §1
# [7] = target: T1, DNA topoisomerase 1 (Homo sapiens) (UniProt P11387); test: Relative topoisomerase I-mediated plasmid DNA cleavage compared to topotecan; type: functional
# T1 sequence (whole entry): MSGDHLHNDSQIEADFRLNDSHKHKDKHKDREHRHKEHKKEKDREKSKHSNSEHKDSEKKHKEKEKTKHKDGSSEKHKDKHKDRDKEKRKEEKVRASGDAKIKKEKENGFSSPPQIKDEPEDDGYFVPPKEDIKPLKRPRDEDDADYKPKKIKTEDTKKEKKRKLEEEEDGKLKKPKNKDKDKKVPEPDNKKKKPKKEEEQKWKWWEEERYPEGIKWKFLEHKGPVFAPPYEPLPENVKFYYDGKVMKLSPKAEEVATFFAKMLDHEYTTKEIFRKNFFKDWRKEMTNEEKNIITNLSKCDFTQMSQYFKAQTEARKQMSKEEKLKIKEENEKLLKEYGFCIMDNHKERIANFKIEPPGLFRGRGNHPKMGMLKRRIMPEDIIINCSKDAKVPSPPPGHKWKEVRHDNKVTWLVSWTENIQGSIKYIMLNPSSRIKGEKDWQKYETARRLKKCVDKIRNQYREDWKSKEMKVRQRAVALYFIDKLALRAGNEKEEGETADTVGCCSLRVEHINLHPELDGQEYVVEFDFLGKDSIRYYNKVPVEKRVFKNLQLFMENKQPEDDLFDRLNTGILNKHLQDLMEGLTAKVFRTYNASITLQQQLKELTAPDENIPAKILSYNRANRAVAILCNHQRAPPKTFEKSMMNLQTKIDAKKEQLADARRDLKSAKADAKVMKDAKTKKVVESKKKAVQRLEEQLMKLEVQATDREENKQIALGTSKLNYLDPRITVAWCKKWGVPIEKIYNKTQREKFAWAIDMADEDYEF
# How it was run: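 Recombinant human topoisomerase I (T7-expressed in E. coli as a fusion protein). End-labeled plasmid YepG, CsCl-purified, incubated with drug and enzyme 30 min at 37 °C. Gel autoradiograms, typically 24 h exposure. Value is REC: concentration relative to topotecan (set at 1.0) that gives the same cleavage.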
SMILES,IC50 (KB 3-1 [1]),IC50 (RPMI 8402 [2]),IC50 (P388),IC50 (RPMI 8402 [3]),IC50 (KB 3-1 [4]),IC50 [5],IC50 [6],Activity [7]
COc1cc2c(=O)n(CCN(C)Cc3ccccc3)c3c4cc5c(cc4ncc3c2cc1OC)OCO5,50 nM,53 nM,38 nM,2000 nM,150 nM,300 nM,450 nM,15.8
COc1cc2c(=O)n(CCN(Cc3ccccc3)C(C)C)c3c4cc5c(cc4ncc3c2cc1OC)OCO5,800 nM,300 nM,230 nM,5900 nM,500 nM,4000 nM,650 nM,7.4
COc1cc2c(=O)n(CCNC(C)(C)C)c3c4cc5c(cc4ncc3c2cc1OC)OCO5,3 nM,2 nM,2 nM,220 nM,6 nM,16 nM,37 nM,0.1
COc1cc2c(=O)n(CCN(Cc3ccccc3)Cc3ccccc3)c3c4cc5c(cc4ncc3c2cc1OC)OCO5,300 nM,380 nM,250 nM,1950 nM,300 nM,360 nM,500 nM,15
COc1cc2c(=O)n(CCN3CCCCC3)c3c4cc5c(cc4ncc3c2cc1OC)OCO5,4 nM,7 nM,6 nM,400 nM,9 nM,13 nM,50 nM,0.6
COc1cc2c(=O)n(CCNCc3ccccc3)c3c4cc5c(cc4ncc3c2cc1OC)OCO5,6 nM,16 nM,16 nM,280 nM,10 nM,35 nM,180 nM,0.5
COc1cc2c(=O)n(CCN)c3c4cc5c(cc4ncc3c2cc1OC)OCO5,5 nM,4 nM,3 nM,250 nM,12 nM,15 nM,27 nM,0.02
COc1cc2c(=O)n(CCN3CCN(C)CC3)c3c4cc5c(cc4ncc3c2cc1OC)OCO5,500 nM,300 nM,230 nM,5900 nM,400 nM,2500 nM,650 nM,1000
CCN(CCn1c(=O)c2cc(OC)c(OC)cc2c2cnc3cc4c(cc3c21)OCO4)Cc1ccccc1,180 nM,77 nM,50 nM,7500 nM,330 nM,400 nM,360 nM,12.3
COc1cc2c(=O)n(CCN3CCN(Cc4ccccc4)CC3)c3c4cc5c(cc4ncc3c2cc1OC)OCO5,500 nM,400 nM,250 nM,700 nM,750 nM,700 nM,200 nM,1000
CC[C@@]1(O)C(=O)OCc2c1cc1n(c2=O)Cc2cc3c(CN(C)C)c(O)ccc3nc2-1 [TOPOTECAN],,21 nM,,> 10000 nM,440 nM,,> 10000 nM,
COc1cc2c(=O)n(CCN(C)C(C)C)c3c4cc5c(cc4ncc3c2cc1OC)OCO5,3 nM,8 nM,6 nM,630 nM,4 nM,3 nM,71 nM,0.03
COc1cc2c(=O)n(CCN3CCNCC3)c3c4cc5c(cc4ncc3c2cc1OC)OCO5,100 nM,90 nM,60 nM,2700 nM,530 nM,1900 nM,300 nM,4.3
CCNCCn1c(=O)c2cc(OC)c(OC)cc2c2cnc3cc4c(cc3c21)OCO4,1 nM,2 nM,0.7 nM,170 nM,5 nM,16 nM,30 nM,0.1
COc1cc2c(=O)n(CCN3CCCC3)c3c4cc5c(cc4ncc3c2cc1OC)OCO5,3 nM,3 nM,6 nM,390 nM,4 nM,8 nM,60 nM,0.3
COc1cc2c(=O)n(CCNC(C)C)c3c4cc5c(cc4ncc3c2cc1OC)OCO5,5 nM,3 nM,1 nM,180 nM,6 nM,5 nM,30 nM,0.3
CCN(CCn1c(=O)c2cc(OC)c(OC)cc2c2cnc3cc4c(cc3c21)OCO4)C(C)C,3 nM,5 nM,4 nM,310 nM,8 nM,21 nM,120 nM,0.17
CCN(CC)CCn1c(=O)c2cc(OC)c(OC)cc2c2cnc3cc4c(cc3c21)OCO4,4 nM,6 nM,4 nM,850 nM,5 nM,15 nM,150 nM,1.4
COc1cc2c(=O)n(CCN(C)C)c3c4cc5c(cc4ncc3c2cc1OC)OCO5,,,,,6 nM,,230 nM,0.3
CNCCn1c(=O)c2cc(OC)c(OC)cc2c2cnc3cc4c(cc3c21)OCO4 [GENZ-644282],0.4 nM,0.3 nM,0.3 nM,250 nM,0.5 nM,22 nM,70 nM,0.1 µM
COc1cc2c(=O)n(CCN(C(C)C)C(C)C)c3c4cc5c(cc4ncc3c2cc1OC)OCO5,5 nM,8 nM,6 nM,600 nM,40 nM,40 nM,200 nM,4.7
COc1cc2c(=O)n(CCN(Cc3ccccc3)C(C)(C)C)c3c4cc5c(cc4ncc3c2cc1OC)OCO5,190 nM,850 nM,200 nM,5750 nM,500 nM,2500 nM,1850 nM,> 1000
COc1cc2c(=O)n(CCN3CCC(C)CC3)c3c4cc5c(cc4ncc3c2cc1OC)OCO5,30 nM,30 nM,14 nM,450 nM,40 nM,50 nM,190 nM,> 100
